Screens deposited in PubChem by several laboratories.
OX1R antag-1 – human HCRTR1 antagonism | O43613 | CHO/OX1R cells, Fluo-8 calcium fluorescence, orexin A | inhibition, % at 5 µM | 330,000 tested, 0.43% active | AID 434989;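 active means inhibition above its plate's threshold, mean inhibition of all tested compounds on the plate plus 3 SD, cut at about 37% in these data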;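 further: 0% = orexin A challenge wells and 100% = SB-334867-A antagonist wells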
Target sequence (O43613 whole entry, looked up): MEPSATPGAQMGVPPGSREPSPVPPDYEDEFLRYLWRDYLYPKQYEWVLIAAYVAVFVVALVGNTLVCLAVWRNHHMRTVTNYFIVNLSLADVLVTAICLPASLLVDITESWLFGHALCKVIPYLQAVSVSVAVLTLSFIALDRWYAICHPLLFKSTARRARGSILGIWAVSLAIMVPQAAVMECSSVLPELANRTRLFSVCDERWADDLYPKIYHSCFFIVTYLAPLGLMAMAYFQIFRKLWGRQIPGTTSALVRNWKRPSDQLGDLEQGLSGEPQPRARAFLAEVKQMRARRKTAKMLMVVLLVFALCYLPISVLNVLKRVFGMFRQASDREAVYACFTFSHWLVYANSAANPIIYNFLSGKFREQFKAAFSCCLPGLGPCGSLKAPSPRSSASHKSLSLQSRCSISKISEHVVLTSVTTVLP
GPR7 antagonist – antagonists of human GPR7 (neuropeptides B/W receptor 1) | inhibition, % at 4.4 µM | AID 1861 | GPR7-expressing cells, fluorescence antagonist assay | 290,000 tested, 1.1% active | P48145; in the data active means inhibition above about 16%, passing the limit was not always enough;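 further: cells stimulated with the agonist NPW; 0% = agonist with vehicle and 100% = vehicle without agonist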
CHO parental Ca – counter-screen for OX1R antagonists: effect in parental CHO cells | inhibition, % at 5.6 µM | parental CHO-K1, ATP-induced calcium, Fluo-8 fluorescence | 330,000 tested, 0.63% active | AID 463079;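 active means inhibition above that plate's mean sample inhibition plus 3 SD, cut at about 26% in these data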;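 further: 0% = ATP-challenged DMSO wells and 100% = DMSO wells without ATP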
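Test system: parental CHO cells; detection: calcium-sensitive Fluo-8 fluorescence; evaluation: percent inhibition of calcium signal; also added: ATP as calcium-mobilizing challenge; repeats: one well per compound; control set: ATP-challenged DMSO wells low, unchallenged DMSO wells high; compound: single nominal dose of 5.6 µM per compound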
OX1R antag-2 – antagonists of human orexin 1 receptor (OX1R); O43613; OX1R-expressing cells, FRET antagonist read-out; inhibition, % at 6.6 µM; 330,000 tested, 1.8% active; AID 485270; in the data active means inhibition mostly above about 38%, no sharp cut-off; inactive means mostly below about 40%;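 further: 0% = agonist challenge alone and 100% = reference antagonist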
MPTP block – permeability transition pore inhibition; inhibition, % at 10 µM; 360,000 tested, 1.4% active; isolated mouse mitochondria, Ca2+ swelling absorbance, 30 min;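 active means inhibition of 50% or more, scaled per plate between neutral and stimulator controls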;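 further: 0% = DMSO wells given calcium and 100% = 1 mM EGTA wells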
GPR7 antag conf – confirmation of human GPR7 antagonists; shares compounds with GPR7 antagonist; GPR7-expressing cells, calcium fluorescence antagonist mode; inhibition, % at 4.4 µM; 2,400 tested, 52% active; in the data active means inhibition above about 24%;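 further: stimulated with the GPR7 agonist NPW; 0% = agonist plus vehicle and 100% = vehicle alone without agonist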
MCHR1 antagonist – counter-screen for GPR7 antagonists: antagonists of human MCHR1 | shares compounds with GPR7 antagonist | MCHR1-expressing cells, fluorescence antagonist assay | inhibition, % at 4.4 µM | 2,400 tested, 62% active | AID 2148; in the data active means inhibition above about 22%;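 further: 0% = vehicle with agonist and 100% = vehicle without agonist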
Starred values were filed as active, the others as inactive; . = no result given. Most compounds without a hit are left out; they make up all but 3.8% or so of the library.

SMILES	OX1R antag-1	GPR7 antagonist	CHO parental Ca	OX1R antag-2	MPTP block	GPR7 antag conf	MCHR1 antagonist
CC(=O)Nc1cccc(C(=O)/C=C/c2ccc(N(C)C)cc2)c1	100*	29*	82*	21	-9	60*	62*
O=C(CN(C(=O)CCC(=O)Nc1nccs1)c1ccc(F)cc1)NCCc1ccccc1	-23	3	-18	41	0	.	.
COc1cc(CN2CCCCC2C(=O)Nc2ccc(Oc3ccccc3)nc2)ccc1O (configuration not stated)	-11	0	-10	17	0	.	.
COCCn1c(SCC(=O)Nc2ccc(NC(C)=O)cc2)nc2c([nH]c3ccccc32)c1=O	-4	-13	-9	4	0	.	.
CCC(C)[C@H](NC(=O)C1(c2ccccc2)CCN(C(=O)OC(C)(C)C)CC1)C(=O)N[C@@H](C(=O)O)c1ccccc1 (some centres not stated)	9	27*	2	16	1	1	2
CN(c1ccccc1)S(=O)(=O)c1ccc(C(=O)N2CCCC(C(F)(F)F)C2)cc1 (configuration not stated)	-4	16	1	2	-1	.	.
CCOc1cc(CNCCO)cc(Br)c1OCc1ccc(Cl)cc1Cl	41*	42*	19	-7	-2	68*	77*
Cn1c(=O)c(S(=O)C2CCCCC2)c(O)c2ccccc21 (configuration not stated)	0	.	-8	0	0	.	.
N#C/C(=C\c1ccccc1)C(=O)NCc1ccc(F)cc1	-15	22*	-17	0	0	43*	47*
CCOC(=O)C1=C(c2ccccc2)NC(=O)NC1c1ccc(O)c(Cl)c1 (configuration not stated)	9	75*	-3	8	0	66*	49*
O=C(CSc1nnc(-c2cccc(S(=O)(=O)N3CCCC3)c2)n1-c1ccccc1)Nc1ccc(C(=O)O)cc1	-16	26*	-14	8	-2	11	13
O=C(Nc1ccccc1)OCCNC(=O)c1cccc(Br)c1	-13	7	6	7	1	.	.
N=c1c2c(-c3ccccc3)c(-c3ccccc3)n(Cc3ccco3)c2ncn1Cc1ccco1	37	37*	31	20	7	79*	100*
CCC(=O)N1CCc2cc(Br)cc(S(=O)(=O)NCc3ccccc3OC)c21	-35	9	-19	17	0	.	.
O=C(O)c1cccc(Nc2nc3ccccc3nc2NS(=O)(=O)c2ccccc2)c1	-11	.	1	4	0	.	.
Cc1cccc(N(CC(=O)NC2CCCCC2)C(=O)CCCC(=O)Nc2ccccn2)c1C	-24	29*	-15	2	-1	21	12
C#CCNC(=O)C1=C[C@H](c2cn(C(C)=O)c3ccccc23)C[C@H](OCc2ccc(CO)cc2)O1	5	38*	-9	21	0	18	38*
CC(C)(C)OC(=O)C(Oc1ccccc1[N+](=O)[O-])C(=O)OC(C)(C)C	.	.	.	.	6	.	.
O=C1CCCCCN1Sc1ccccc1	-12	26*	-10	4	-1	32*	88*
OC(CNCc1ccco1)Cn1c2ccccc2c2ccccc21 (configuration not stated)	3	21*	10	10	-3	19	14
COc1cccc(C(=O)NCC(=O)N/N=C/c2c(C)[nH]c3ccccc23)c1	22	9	-4	8	0	.	.
CCC1Oc2ccc(C)cc2N(CC(=O)NC2CCCCC2)C1=O (configuration not stated)	-18	32*	-8	7	0	20	16
COc1cc(COc2ccc3c(C)c(CC(=O)O)c(=O)oc3c2C)cc(OC)c1OC	-14	10	5	-10	1	.	.
O=C(NC1CCCC1)C(c1ccccc1)N(Cc1ccco1)C(=O)Cc1cccs1 (configuration not stated)	-14	42*	-23	33	-1	35*	21
CCOc1ccc(NC(=O)c2c(N)n(C)c(=O)[nH]c2=O)cc1	-4	.	3	23	-2	.	.
SMILES	OX1R antag-1	GPR7 antagonist	CHO parental Ca	OX1R antag-2	MPTP block	GPR7 antag conf	MCHR1 antagonist
CCOC(=O)C1=C[C@@H](C(C)(C)C)N(S(=O)(=O)c2ccc(C)cc2)[C@H]1c1cccc2ccccc12	.	.	.	.	2	.	.
COc1ccc(S(=O)(=O)N2CCN=C2SCc2cccc(F)c2)cc1	-28	27*	-11	19	1	27*	46*
NS(=O)(=O)c1ccc(NC(=S)NC2CCCCC2)cc1	1	6	4	27	-1	.	.
O=C(NCc1ccncc1)Nc1ccc(F)cc1	-5	31*	2	12	0	-7	-10
CC(CC(=O)NC1CCCC1)c1ccccc1 (configuration not stated)	-36	34*	-2	32	0	5	-1
COc1ccc(C2CC2/C(=N/O)c2ccccn2)cc1 (configuration not stated)	7	28*	-14	22	1	26*	18
c1ccc(CCSc2ncnc3nc[nH]c23)cc1	-13	1	-1	9	10	.	.
CC(C)OC(=O)CSc1nnc(CNc2ccc(Cl)cc2)n1Cc1ccccc1	53*	26*	55*	50	20	24*	51*
COc1ccc([N+](=O)[O-])cc1COc1cc(C)cc2oc(=O)cc(-c3ccccc3)c12	-16	-7	-20	17	2	.	.
CCOC(=O)c1c(NC(=O)CSc2ncccn2)sc2c1CCN(Cc1ccccc1)C2	.	27*	.	.	1	22	51*
Cc1cc(C)nc(/N=C(\N)Nc2ccc(OCc3ccccc3)cc2)n1	105*	101*	89*	19	34	99*	107*
N#CCCn1cc(C=C(C#N)C#N)c(-c2ccc(Cl)cc2)n1	-8	32*	-3	30	-2	12	2
O=C(CNS(=O)(=O)c1cccc(Cl)c1)Nc1ccc(-c2nc3ccccc3s2)cc1	-31	-13	-2	22	37	.	.
NS(=O)(=O)c1ccc(NC(=O)c2cccc(Cl)c2)cc1	8	1	0	4	1	.	.
COc1ccc(-c2noc(=O)n2Cc2ccccc2F)cc1	4	4	-5	23	0	.	.
CCCCOC(=O)C(C)Sc1n[nH]c(=O)[nH]c1=O (configuration not stated)	-6	-14	-1	12	1	.	.
c1ccc(Cc2nnc(-c3ccccc3)o2)cc1	0	69*	-7	1	1	71*	60*
C=CCn1c(COc2ccc(OC)cc2)nnc1SCn1nnc2ccccc2c1=O	-17	-8	-15	24	4	.	.
CS(=O)(=O)N(CCc1ccccc1)CC(=O)N1CCN(Cc2ccc3c(c2)OCO3)CC1	-31	-5	-12	4	3	.	.
